Legend:
HT-29 = assay: Cytotoxicity against human HT-29 cells after 72 hrs by MTT assay; type: cell-based; settings: HT-29, 72 h
Outline: (§1)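 Cells grown in MEM with 10% FBS; about 4×10^3 cells per well seeded and held 24 h at 37°C in 5% CO₂. Compounds then added and culture continued 72 h. MTT added ([…]) for 4 h at 37°C. Formazan dissolved in DMSO and absorbance read at 492 nm against 630 nm reference. Each compound tested three times per line; IC50 is the mean of at least three determinations.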

Homo sapiens [1] = species: Homo sapiens; assay: Selectivity ratio of IC50 for human A549 cells expressing wild-type EGFR/K-Ras mutant to IC50 for human NCI-H1975 cells expressing EGFR L858R/T790M double mutant
A549 = assay: Cytotoxicity against human A549 cells expressing wild-type EGFR/K-ras mutant after 72 hrs by MTT assay; type: cell-based; settings: A549, 72 h; outline: as §1
NCI-H1975 = assay: Cytotoxicity against human NCI-H1975 cells expressing EGFR L858R/T790M double mutant after 72 hrs by MTT assay; type: functional, cell-based; settings: NCI-H1975, 72 h; outline: as §1
[2] = target: Epidermal growth factor receptor (Homo sapiens, UniProt P00533, L858R/T790M); assay: Inhibition of recombinant human GST-tagged EGFR L858R/T790M double mutant cytoplasmic domain (668 to 1210 residues) expressed in baculovirus expression system using FAM-labelled peptide as substrate pretreated for 10 mins followed by substrate addition measured after 1 hr by mobility shift assay
[3] = target: Epidermal growth factor receptor (Homo sapiens, UniProt P00533); assay: Inhibition of recombinant human GST-tagged EGFR cytoplasmic domain (668 to 1210 residues) expressed in baculovirus expression system using FAM-labelled peptide as substrate pretreated for 10 mins followed by substrate addition measured after 1 hr by mobility shift assay
[4] = target: Epidermal growth factor receptor (Homo sapiens, UniProt P00533, T790M); assay: Inhibition of recombinant human GST-tagged EGFR T790M mutant cytoplasmic domain (668 to 1210 residues) expressed in baculovirus expression system using FAM-labelled peptide as substrate pretreated for 10 mins followed by substrate addition measured after 1 hr by mobility shift assay
Homo sapiens [5] = species: Homo sapiens; assay: Selectivity ratio of IC50 for recombinant human GST-tagged EGFR cytoplasmic domain (668 to 1210 residues) expressed in baculovirus expression system to IC50 for recombinant human GST-tagged EGFR L858R/T790M double mutant cytoplasmic domain (668 to 1210 residues) expressed in baculovirus expression system
Outline: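 Caliper mobility-shift kinase assay in 50 mM HEPES pH 7.5, 0.0015% Brij35, 2 mM DTT. Five-point DMSO dilution series, in duplicate. Enzyme (EGFR form as appropriate) was preincubated with compound for 10 min at room temperature. FAM-labeled peptide plus ATP was added, then 1 h at 28°C. Stopped with EDTA buffer. Percent inhibition came from substrate conversion; ratio taken as WT IC50 over L858R/T790M IC50.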

Epidermal growth factor receptor (Homo sapiens, UniProt P00533), sequence (P00533 whole entry, the tested form may be a part): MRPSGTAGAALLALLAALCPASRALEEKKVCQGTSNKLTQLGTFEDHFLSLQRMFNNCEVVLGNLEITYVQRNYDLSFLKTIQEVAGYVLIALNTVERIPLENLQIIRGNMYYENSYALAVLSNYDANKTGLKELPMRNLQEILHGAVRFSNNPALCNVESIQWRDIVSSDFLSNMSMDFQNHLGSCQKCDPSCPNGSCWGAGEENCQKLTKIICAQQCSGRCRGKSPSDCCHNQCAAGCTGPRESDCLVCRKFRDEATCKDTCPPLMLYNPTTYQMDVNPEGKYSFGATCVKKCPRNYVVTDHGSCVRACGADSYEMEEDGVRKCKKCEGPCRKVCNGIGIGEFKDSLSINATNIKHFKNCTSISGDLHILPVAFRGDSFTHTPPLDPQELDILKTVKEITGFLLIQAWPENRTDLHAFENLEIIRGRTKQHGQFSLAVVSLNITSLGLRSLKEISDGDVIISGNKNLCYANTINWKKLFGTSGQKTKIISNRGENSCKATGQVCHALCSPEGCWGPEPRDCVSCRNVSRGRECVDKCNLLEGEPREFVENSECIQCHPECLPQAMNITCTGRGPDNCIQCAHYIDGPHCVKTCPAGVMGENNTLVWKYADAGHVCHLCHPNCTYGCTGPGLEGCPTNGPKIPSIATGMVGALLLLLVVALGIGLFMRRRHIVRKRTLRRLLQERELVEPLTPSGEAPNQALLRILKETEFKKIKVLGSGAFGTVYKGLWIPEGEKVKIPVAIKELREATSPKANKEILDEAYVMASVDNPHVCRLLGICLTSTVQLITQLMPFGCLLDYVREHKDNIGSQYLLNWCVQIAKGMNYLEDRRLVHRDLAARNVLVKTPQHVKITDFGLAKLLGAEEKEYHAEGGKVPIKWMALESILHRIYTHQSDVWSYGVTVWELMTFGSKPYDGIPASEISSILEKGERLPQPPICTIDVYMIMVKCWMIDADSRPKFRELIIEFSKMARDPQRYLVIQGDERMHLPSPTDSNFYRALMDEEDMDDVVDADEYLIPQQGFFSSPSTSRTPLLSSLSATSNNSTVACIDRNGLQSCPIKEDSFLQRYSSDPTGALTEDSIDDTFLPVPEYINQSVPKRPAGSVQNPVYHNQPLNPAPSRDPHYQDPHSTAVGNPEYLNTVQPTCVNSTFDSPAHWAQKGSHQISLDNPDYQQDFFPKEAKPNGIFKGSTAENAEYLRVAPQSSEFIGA
Epidermal growth factor receptor (Homo sapiens, UniProt P00533, L858R/T790M), sequence (P00533 25-1210 T790M/L858R limits assumed): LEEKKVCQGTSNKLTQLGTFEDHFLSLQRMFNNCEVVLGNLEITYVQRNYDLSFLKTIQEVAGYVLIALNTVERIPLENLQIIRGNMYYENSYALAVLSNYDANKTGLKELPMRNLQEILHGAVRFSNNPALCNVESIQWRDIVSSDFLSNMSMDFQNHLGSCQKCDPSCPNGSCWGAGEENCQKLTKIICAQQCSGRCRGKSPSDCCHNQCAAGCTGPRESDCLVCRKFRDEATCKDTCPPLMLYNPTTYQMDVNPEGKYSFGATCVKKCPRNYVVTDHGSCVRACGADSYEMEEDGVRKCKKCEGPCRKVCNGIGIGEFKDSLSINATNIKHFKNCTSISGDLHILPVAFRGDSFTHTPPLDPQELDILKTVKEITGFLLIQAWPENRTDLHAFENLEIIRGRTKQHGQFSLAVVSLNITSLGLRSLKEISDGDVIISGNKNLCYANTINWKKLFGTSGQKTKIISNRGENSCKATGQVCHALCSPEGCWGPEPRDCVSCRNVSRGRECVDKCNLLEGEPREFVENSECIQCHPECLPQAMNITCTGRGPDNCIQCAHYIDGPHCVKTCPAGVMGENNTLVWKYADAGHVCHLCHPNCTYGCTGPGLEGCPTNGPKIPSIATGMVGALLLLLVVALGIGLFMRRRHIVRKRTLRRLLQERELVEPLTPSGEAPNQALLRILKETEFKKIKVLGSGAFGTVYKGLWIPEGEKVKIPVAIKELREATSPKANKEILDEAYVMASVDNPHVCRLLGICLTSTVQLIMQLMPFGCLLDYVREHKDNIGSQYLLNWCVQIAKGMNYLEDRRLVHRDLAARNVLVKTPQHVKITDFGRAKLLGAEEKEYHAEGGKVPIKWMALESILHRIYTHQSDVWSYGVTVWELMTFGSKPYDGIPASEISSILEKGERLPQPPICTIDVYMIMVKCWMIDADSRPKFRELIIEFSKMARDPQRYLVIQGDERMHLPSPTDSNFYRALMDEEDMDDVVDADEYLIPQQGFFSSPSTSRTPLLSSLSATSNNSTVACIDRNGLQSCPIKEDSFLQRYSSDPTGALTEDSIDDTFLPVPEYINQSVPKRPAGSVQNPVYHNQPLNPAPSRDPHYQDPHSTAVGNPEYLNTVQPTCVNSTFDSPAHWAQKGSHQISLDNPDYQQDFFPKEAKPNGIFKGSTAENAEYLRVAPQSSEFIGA

Row | Compound | Ratio IC50 (Homo sapiens [1]) | IC50 (HT-29) [nM] | IC50 (A549) [nM] | IC50 (NCI-H1975) [nM] | IC50 ([2]; read-out: IC50) [nM] | IC50 [3] [nM] | IC50 [4] [nM] | Ratio IC50 (Homo sapiens [5]) | IC50 ([2]; read-out: pIC50 (converted)) [nM]
1 | C=CC(=O)Nc1cc(Nc2ncc3ncn(-c4ccc(C(C)C)cc4)c3n2)c(OC)cc1N1CCN(C)CC1 | 5 | 7690 | 9250 | 1930 |  |  |  |  | 
2 | C=CC(=O)Nc1cc(Nc2ncc3ncn(-c4ccc(Cl)cc4)c3n2)c(OC)cc1N(C)CCN(C)C | 30 | 7690 | 1860 | 85 | 3.9 | 15.6 | 6.4 | 7 | 
3 | C=CC(=O)Nc1cc(Nc2ncc3ncn(-c4ccc(F)cc4)c3n2)c(OC)cc1N(C)CCN(C)C | 7 | 12000 | 420 | 61 | 3.2 | 18.2 | 5.8 | 5.6 | 
4 | C=CC(=O)Nc1cc(Nc2ncc3ncn(-c4ccccc4Cl)c3n2)c(OC)cc1N(C)CCN(C)C | 7 | 11300 | 12600 | 1710 |  |  |  |  | 
5 | C=CC(=O)Nc1cc(Nc2ncc3ncn(-c4ccc(I)cc4)c3n2)c(OC)cc1N1CCN(C)CC1 | < 1 | 20700 | 6310 | 7320 |  |  |  |  | 
6 | C=CC(=O)Nc1cc(Nc2ncc3ncn(-c4ccc(Br)cc4)c3n2)c(OC)cc1N(C)CCN(C)C | 8 | 1460 | 1150 | 140 |  |  |  |  | 
7 | C=CC(=O)Nc1cc(Nc2ncc3nc(Nc4ccccc4)n(C(C)C)c3n2)c(OC)cc1N(C)CCN(C)C | 31 | 4720 | 1420 | 46 | 5.1 | 41 |  | 8 | 
8 | C=CC(=O)Nc1cc(Nc2ncc3ncn(-c4ccc(I)cc4)c3n2)c(OC)cc1N(C)CCN(C)C | 115 | 9520 | 8710 | 76 | 3.5 | 17 | 4.7 | 4.9 | 
9 | C=CC(=O)Nc1cc(Nc2ncc3ncn(-c4ccc(Cl)cc4Cl)c3n2)c(OC)cc1N(C)CCN(C)C | 7 | 20600 | 11200 | 1610 |  |  |  |  | 
10 | C=CC(=O)Nc1cc(Nc2ncc3ncn(C4CCCC4)c3n2)c(OC)cc1N(C)CCN(C)C | 9 | 20800 | 2900 | 330 |  |  |  |  | 
11 | C=CC(=O)Nc1cc(Nc2ncc3ncn(-c4ccc(C(C)C)cc4)c3n2)c(OC)cc1N1CCOCC1 | < 1 | 23000 | 4230 | 5100 |  |  |  |  | 
12 | C=CC(=O)Nc1cc(Nc2nccc(-c3cn(C)c4ccccc34)n2)c(OC)cc1N(C)CCN(C)C [OSIMERTINIB] |  | 650 | 870 | […] |  |  |  |  | 
13 | C=CC(=O)Nc1cc(Nc2ncc3ncn(-c4ccc(F)c(Br)c4)c3n2)c(OC)cc1N(C)CCN(C)C | 86 | 3640 | 3020 | 35 | 2.3 | 10 |  | 4.3 | 
14 | C=CC(=O)Nc1cc(Nc2ncc3nc(Nc4ccccc4)n(C)c3n2)c(OC)cc1N(C)CCN(C)C | 160 | 8700 | 6080 | 38 | 2.7 | 22.4 | 3.5 | 8.3 | 2.69
15 | C=CC(=O)Nc1cc(Nc2ncc3ncn(-c4ccc(C(C)C)cc4)c3n2)c(OC)cc1N(C)CCN(C)C | 196 | 15300 | 14500 | 74 | 4.2 | 25 |  | 6 | 
16 | C=CC(=O)Nc1cc(Nc2ncc3ncn(-c4ccc(OC)cc4)c3n2)c(OC)cc1N(C)CCN(C)C | 42 | 1740 | 3330 | 160 |  |  |  |  | 

More lines, main results first:

Row | Ratio IC50 (Homo sapiens [1]) | Compound | IC50 (HT-29) [nM] | IC50 (A549) [nM] | IC50 (NCI-H1975) [nM] | IC50 ([2]; read-out: IC50) [nM] | IC50 [3] [nM] | IC50 [4] [nM] | Ratio IC50 (Homo sapiens [5]) | IC50 ([2]; read-out: pIC50 (converted)) [nM]
17 | 16 | C=CC(=O)Nc1cc(Nc2ncc3ncn(-c4ccc(CC)cc4)c3n2)c(OC)cc1N(C)CCN(C)C | 8180 | 1970 | 130 |  |  |  |  | 
18 | 3 | C=CC(=O)Nc1cc(Nc2ncc3ncn(-c4ccc(C)cc4)c3n2)c(OC)cc1N(C)CCN(C)C | 9230 | 360 | 140 |  |  |  |  | 
19 | < 1 | C=CC(=O)Nc1cc(Nc2ncc3ncn(-c4ccccc4F)c3n2)c(OC)cc1N(C)CCN(C)C | 9750 | 5820 | 6720 |  |  |  |  | 
20 | < 1 | C=CC(=O)Nc1cc(Nc2ncc3[nH]c(=O)n(-c4ccc(C(C)C)cc4)c3n2)c(OC)cc1N1CCOCC1 | 1540 | 1170 | 4040 |  |  |  |  | 
21 | 3 | C=CC(=O)Nc1cc(Nc2ncc3nc(Nc4ccccc4)n(C4CCCC4)c3n2)c(OC)cc1N(C)CCN(C)C | 11400 | 780 | 230 |  |  |  |  | 
22 | < 1 | C=CC(=O)Nc1cc(Nc2ncc3ncn(-c4ccc(I)cc4)c3n2)c(OC)cc1N1CCOCC1 | 35100 | 1520 | 29800 |  |  |  |  | 
23 | 58 | C=CC(=O)Nc1cc(Nc2ncc3ncn(-c4ccccc4)c3n2)c(OC)cc1N(C)CCN(C)C | 8080 | 580 | 110 |  |  |  |  | 
24 | 4 | C=CC(=O)Nc1cc(Nc2ncc3[nH]c(=O)n(-c4ccc(I)cc4)c3n2)c(OC)cc1N1CCOCC1 | 19600 | 18500 | 4310 |  |  |  |  | 
25 | < 1 | C=CC(=O)Nc1cc(Nc2ncc3[nH]c(=O)n(-c4ccc(I)cc4)c3n2)c(OC)cc1N1CCN(C)CC1 | 39300 | 490 | 10400 |  |  |  |  | 
26 | 35 | C=CC(=O)Nc1cc(Nc2ncc3ncn(-c4ccc(F)c(Cl)c4)c3n2)c(OC)cc1N(C)CCN(C)C | 1610 | 5190 | 100 |  |  |  |  | 
27 | 15 | C=CC(=O)Nc1cc(Nc2ncc3[nH]c(=O)n(-c4ccc(I)cc4)c3n2)c(OC)cc1N(C)CCN(C)C | 4820 | 1230 | 830 |  |  |  |  | 
28 | 1 | C=CC(=O)Nc1cc(Nc2ncc3ncn(-c4ccccc4Br)c3n2)c(OC)cc1N(C)CCN(C)C | 16200 | 2090 | 1800 |  |  |  |  | 
29 | 1 | C=CC(=O)Nc1cc(Nc2ncc3[nH]c(=O)n(-c4ccc(C(C)C)cc4)c3n2)c(OC)cc1N1CCN(C)CC1 | 14300 | 2050 | 2140 |  |  |  |  | 
